Measurements reported in ChEMBL document CHEMBL1156708, “Enamines as novel antibacterials and their structure-activity relationships” (2008).
≈ marks a conversion by molar mass, not a printed value.

Columns and labels:
Type in all cases: functional
Bacillus subtilis = assay: Antibacterial activity against Bacillus subtilis ATCC 6633 after 24 hrs by MTT assay; conditions: ATCC 6633, 24 h
Summary of the method: (§1)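 Broth microdilution MIC in MH medium; compounds from 50 mg/mL DMSO stock serially diluted in medium in microtitration plates. Inoculum about 10⁵ cfu/mL; incubated at 37 °C for 24 h. MIC read visually, then PBS containing 2 mg MTT/mL added per well; after 12 h further incubation at room temperature, OD read at 550 nm.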

Pseudomonas fluorescens = assay: Antibacterial activity against Pseudomonas fluorescens ATCC 13525 after 24 hrs by MTT assay; conditions: ATCC 13525, 24 h; summary of the method: as §1
Candida albicans = assay: Antifungal activity against Candida albicans ATCC 10231 after 48 hrs by MTT assay; conditions: ATCC 10231, 48 h
Summary of the method: (§2)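 MIC determined by serial dilution in RPMI-1640 medium in microtitration plates, compounds from 50 mg/mL DMSO stock. Fungal suspension about 10⁵ cfu/mL, incubated at 37 °C for 48 h. Visual MIC reading followed by addition of PBS with 2 mg MTT/mL; OD at 550 nm measured after 12 h at room temperature.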

Escherichia coli = assay: Antibacterial activity against Escherichia coli ATCC 35218 after 24 hrs by MTT assay; conditions: ATCC 35218, 24 h; summary of the method: as §1
Trichophyton rubrum = assay: Antifungal activity against Trichophyton rubrum ATCC 10218 after 48 hrs by MTT assay; conditions: ATCC 10218, 48 h; summary of the method: as §2
Aspergillus niger = assay: Antifungal activity against Aspergillus niger ATCC 16404 after 48 hrs by MTT assay; conditions: ATCC 16404, 48 h; summary of the method: as §2
Staphylococcus aureus = assay: Antibacterial activity against Staphylococcus aureus ATCC 6538 after 24 hrs by MTT assay; conditions: ATCC 6538, 24 h; summary of the method: as §1

Compound	MIC (Bacillus subtilis) [µg/mL]	MIC (Pseudomonas fluorescens) [µg/mL]	MIC (Candida albicans) [µg/mL]	MIC (Escherichia coli) [µg/mL]	MIC (Trichophyton rubrum) [µg/mL]	MIC (Aspergillus niger) [µg/mL]	MIC (Staphylococcus aureus) [µg/mL]
CCOC(=O)/C(=C/Nc1ccc(O)cc1)c1ccc(Cl)cc1	> 50	1.5 (≈ 4.72 µM)	> 50	> 50	> 50	> 50	0.5 (≈ 1.57 µM)
CC(=O)N1CCN(c2ccc(OCC3COC(Cn4ccnc4)(c4ccc(Cl)cc4Cl)O3)cc2)CC1 (stereo unspecified) [KETOCONAZOLE]			3.9 (≈ 7.34 µM)		3.9 (≈ 7.34 µM)	7.8 (≈ 14.7 µM)	
CCOC(=O)/C(=C/Nc1ccc(Cl)cc1Cl)c1ccc(Cl)cc1	> 50	7.1 (≈ 19.2 µM)	> 50	> 50	> 50	> 50	12.3 (≈ 33.2 µM)
CCOC(=O)/C(=C/Nc1ccccc1F)c1ccc(Cl)cc1	> 50	> 50	> 50	> 50	> 50	> 50	41.2 (≈ 129 µM)
CCOC(=O)/C(=C\Nc1cc(Br)c(O)c(Br)c1)c1ccc(Cl)cc1	> 50	> 50	> 50	> 50	> 50	> 50	33.5 (≈ 70.4 µM)
CCOC(=O)/C(=C/Nc1ccc(F)cc1F)c1ccc(Cl)cc1	> 50	> 50	> 50	48 (≈ 142 µM)	> 50	> 50	40.9 (≈ 121 µM)
CCOC(=O)/C(=C/N1CCCc2ccccc21)c1ccc(Cl)cc1	> 50	38.5 (≈ 113 µM)	> 50	> 50	> 50	> 50	> 50
CCOC(=O)/C(=C\Nc1cc(Br)c(OC)c(Br)c1)c1ccc(Cl)cc1	43.3 (≈ 88.4 µM)	48.1 (≈ 98.2 µM)	> 50	48.6 (≈ 99.3 µM)	> 50	> 50	47.7 (≈ 97.4 µM)
CCOC(=O)/C(=C\Nc1cc(F)cc(F)c1)c1ccc(Cl)cc1	> 50	> 50	> 50	> 50	> 50	> 50	> 50
NC[C@H]1O[C@H](O[C@H]2[C@H](O)[C@@H](O[C@H]3O[C@H](CO)[C@@H](O)[C@H](N)[C@H]3O)[C@H](N)C[C@@H]2N)[C@H](O)[C@@H](O)[C@@H]1O [KANAMYCIN]	0.39 (≈ 0.805 µM)	3.9 (≈ 8.05 µM)		3.9 (≈ 8.05 µM)			1 (≈ 2.06 µM)
CCOC(=O)/C(=C/N1CCCc2ccccc21)c1ccc(OC)cc1	> 50	41.5 (≈ 123 µM)	> 50	> 50	> 50	> 50	> 50
CCOC(=O)/C(=C/Nc1cc(Br)c(OC)c(Br)c1)c1ccc(Cl)cc1	> 50	6.1 (≈ 12.5 µM)	> 50	> 50	> 50	> 50	2.2 (≈ 4.49 µM)
CC1(C)S[C@@H]2[C@H](NC(=O)Cc3ccccc3)C(=O)N2[C@H]1C(=O)O [PENICILLIN G]	0.78 (≈ 2.33 µM)						2 (≈ 5.98 µM)

Further lines, results first:

MIC (Bacillus subtilis) [µg/mL]	MIC (Pseudomonas fluorescens) [µg/mL]	MIC (Candida albicans) [µg/mL]	MIC (Escherichia coli) [µg/mL]	MIC (Trichophyton rubrum) [µg/mL]	MIC (Aspergillus niger) [µg/mL]	MIC (Staphylococcus aureus) [µg/mL]	Compound
49.8 (≈ 156 µM)	> 50	> 50	43.4 (≈ 136 µM)	> 50	> 50	> 50	CCOC(=O)/C(=C\Nc1ccc(F)cc1)c1ccc(Cl)cc1
> 50	36.3 (≈ 100 µM)	> 50	> 50	> 50	> 50	> 50	CCOC(=O)/C(=C\Nc1cc(OC)cc(OC)c1)c1ccc(Cl)cc1
> 50	8.5 (≈ 15 µM)	> 50	> 50	> 50	> 50	3.4 (≈ 6.01 µM)	CCOC(=O)/C(=C/Nc1cc(Br)c(OCc2ccccc2)c(Br)c1)c1ccc(Cl)cc1
> 50	23.8 (≈ 51.8 µM)	> 50	> 50	> 50	> 50	32.1 (≈ 69.8 µM)	CCOC(=O)/C(=C\Nc1ccc(Br)cc1Br)c1ccc(Cl)cc1
> 50	> 50	> 50	47.3 (≈ 140 µM)	> 50	> 50	> 50	CCOC(=O)/C(=C\Nc1ccc(F)cc1F)c1ccc(Cl)cc1
> 50	3.7 (≈ 7.78 µM)	> 50	> 50	> 50	> 50	1 (≈ 2.1 µM)	CCOC(=O)/C(=C/Nc1cc(Br)c(O)c(Br)c1)c1ccc(Cl)cc1
> 50	> 50	> 50	> 50	> 50	> 50	> 50	CCOC(=O)/C(=C\Nc1ccc(Cl)cc1Cl)c1ccc(Cl)cc1
46.6 (≈ 146 µM)	46 (≈ 144 µM)	> 50	> 50	> 50	> 50	> 50	CCOC(=O)/C(=C\Nc1ccccc1F)c1ccc(Cl)cc1
> 50	> 50	> 50	> 50	> 50	> 50	> 50	CCOC(=O)/C(=C\Nc1cc(Br)c(OCc2ccccc2)c(Br)c1)c1ccc(Cl)cc1
> 50	13.1 (≈ 41.2 µM)	> 50	38.9 (≈ 122 µM)	> 50	> 50	44.9 (≈ 141 µM)	CCOC(=O)/C(=C\Nc1ccc(O)cc1)c1ccc(Cl)cc1
> 50	1.6 (≈ 4.42 µM)	> 50	> 50	> 50	> 50	0.9 (≈ 2.49 µM)	CCOC(=O)/C(=C/Nc1cc(OC)cc(OC)c1)c1ccc(Cl)cc1
48.2 (≈ 143 µM)	31.5 (≈ 93.3 µM)	> 50	13.5 (≈ 40 µM)	> 50	> 50	1.9 (≈ 5.63 µM)	CCOC(=O)/C(=C/Nc1cc(F)cc(F)c1)c1ccc(Cl)cc1
> 50	> 50	> 50	> 50	> 50	> 50	35.6 (≈ 111 µM)	CCOC(=O)/C(=C/Nc1ccc(F)cc1)c1ccc(Cl)cc1
> 50	> 50	> 50	> 50	> 50	> 50	> 50	CCOC(=O)/C(=C\Nc1cc(Cl)cc(Cl)c1)c1ccc(Cl)cc1
> 50	4.5 (≈ 9.79 µM)	> 50	> 50	> 50	> 50	8.2 (≈ 17.8 µM)	CCOC(=O)/C(=C/Nc1ccc(Br)cc1Br)c1ccc(Cl)cc1
> 50	25.7 (≈ 69.3 µM)	> 50	> 50	> 50	> 50	1.1 (≈ 2.97 µM)	CCOC(=O)/C(=C/Nc1cc(Cl)cc(Cl)c1)c1ccc(Cl)cc1
